Source: ChEMBL document CHEMBL1811814, “Synthesis and evaluation of indole, pyrazole, chromone and pyrimidine based conjugates for tumor growth inhibitory activities--development of highly efficacious cytotoxic agents” (Eur J Med Chem, 2010)

Assays:
Assay type in all cases: functional
[1] = system: HCT-116; experiment: Growth inhibition of human HCT116 cells
[2] = system: HCT-15; experiment: Growth inhibition of human HCT15 cells
[3] = system: SF-268; experiment: Growth inhibition of human SF268 cells
[4] = system: SF-539; experiment: Growth inhibition of human SF539 cells
[5] = system: LOX IMVI; experiment: Growth inhibition of human LOXIMVI cells
[6] = system: M14; experiment: Growth inhibition of human M14 cells
[7] = system: MDA-MB-435; experiment: Growth inhibition of human MDA-MB-435 cells
[8] = system: SK-MEL-2; experiment: Growth inhibition of human SK-MEL-2 cells
[9] = system: SK-MEL-5; experiment: Growth inhibition of human SK-MEL-5 cells
[10] = system: UACC-257; experiment: Growth inhibition of human UACC257 cells
[11] = system: OVCAR-3; experiment: Growth inhibition of human OVCAR3 cells
[12] = system: OVCAR-5; experiment: Growth inhibition of human OVCAR5 cells
[13] = system: OVCAR-8; experiment: Growth inhibition of human OVCAR8 cells
[14] = system: NCI/ADR-RES; experiment: Growth inhibition of human NCI/ADR-RES cells
[15] = system: SK-OV-3; experiment: Growth inhibition of human SKOV3 cells
[16] = system: 786-0; experiment: Growth inhibition of human 786-0 cells
[17] = system: A498; experiment: Growth inhibition of human A498 cells
[18] = system: ACHN; experiment: Growth inhibition of human ACHN cells
[19] = system: TK-10; experiment: Growth inhibition of human TK10 cells
[20] = system: UO-31; experiment: Growth inhibition of human UO31 cells
[21] = system: PC-3; experiment: Growth inhibition of human PC3 cells
[22] = system: MDA-MB-231; experiment: Growth inhibition of human MDA-MB-231 cells
[23] = system: BT-549; experiment: Growth inhibition of human BT549 cells
[24] = system: HOP-62; experiment: Growth inhibition of human HOP62 cells assessed tumor cell growth at 10^-5 M; design: scale not given: the % may be the effect or the level left
Summary of the method: (§1)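 NCI 60-human-tumor-cell-line panel screen. Each compound was tested at a single concentration of 10^-5 M, and percent growth of tumor cells was recorded for each cell line. Growth inhibition was expressed from these percent-growth values.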

[25] = system: HOP-92; experiment: Growth inhibition of human HOP92 cells assessed tumor cell growth at 10^-5 M; design: scale not given: the % may be the effect or the level left; summary of the method: as §1
[26] = system: NCI-H23; experiment: Growth inhibition of human NCI-H23 cells assessed tumor cell growth at 10^-5 M; design: scale not given: the % may be the effect or the level left; summary of the method: as §1
[27] = system: NCI-H322M; experiment: Growth inhibition of human NCI-H322M cells assessed tumor cell growth at 10^-5 M; design: scale not given: the % may be the effect or the level left; summary of the method: as §1
[28] = system: NCI-H460; experiment: Growth inhibition of human NCI-H460 cells assessed tumor cell growth at 10^-5 M; design: scale not given: the % may be the effect or the level left; summary of the method: as §1
[29] = system: HCT-116; experiment: Growth inhibition of human HCT116 cells assessed tumor cell growth at 10^-5 M; design: scale not given: the % may be the effect or the level left; summary of the method: as §1
[30] = system: HCT-15; experiment: Growth inhibition of human HCT15 cells assessed tumor cell growth at 10^-5 M; design: scale not given: the % may be the effect or the level left; summary of the method: as §1
[31] = system: SW-620; experiment: Growth inhibition of human SW620 cells assessed tumor cell growth at 10^-5 M; design: scale not given: the % may be the effect or the level left
Summary of the method: (§2)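 Single-dose screen at 10^-5 M across the 60 human tumor cell line panel, run to NCI standards. The value is the percent growth of each cell line in the presence of compound. Compounds active at this dose moved on to five-concentration testing (10^-4 to 10^-8 M).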

[32] = system: SF-295; experiment: Growth inhibition of human SF295 cells assessed tumor cell growth at 10^-5 M; design: scale not given: the % may be the effect or the level left; summary of the method: as §1
[33] = system: SF-539; experiment: Growth inhibition of human SF539 cells assessed tumor cell growth at 10^-5 M; design: scale not given: the % may be the effect or the level left; summary of the method: as §1
[34] = system: MDA-MB-435; experiment: Growth inhibition of human MDA-MB-435 cells assessed tumor cell growth at 10^-5 M; design: scale not given: the % may be the effect or the level left; summary of the method: as §1
[35] = system: SK-MEL-2; experiment: Growth inhibition of human SK-MEL-2 cells assessed tumor cell growth at 10^-5 M; design: scale not given: the % may be the effect or the level left; summary of the method: as §1
[36] = system: SK-MEL-28; experiment: Growth inhibition of human SK-MEL-28 cells assessed tumor cell growth at 10^-5 M; design: scale not given: the % may be the effect or the level left; summary of the method: as §1
[37] = system: UACC-257; experiment: Growth inhibition of human UACC257 cells assessed tumor cell growth at 10^-5 M; design: scale not given: the % may be the effect or the level left; summary of the method: as §2
[38] = system: OVCAR-3; experiment: Growth inhibition of human OVCAR3 cells assessed tumor cell growth at 10^-5 M; design: scale not given: the % may be the effect or the level left; summary of the method: as §1
[39] = system: OVCAR-4; experiment: Growth inhibition of human OVCAR4 cells assessed tumor cell growth at 10^-5 M; design: scale not given: the % may be the effect or the level left; summary of the method: as §1
[40] = system: OVCAR-8; experiment: Growth inhibition of human OVCAR8 cells assessed tumor cell growth at 10^-5 M; design: scale not given: the % may be the effect or the level left; summary of the method: as §1
[41] = system: NCI/ADR-RES; experiment: Growth inhibition of human NCI/ADR-RES cells assessed tumor cell growth at 10^-5 M; design: scale not given: the % may be the effect or the level left; summary of the method: as §1
[42] = system: 786-0; experiment: Growth inhibition of human 786-0 cells assessed tumor cell growth at 10^-5 M; design: scale not given: the % may be the effect or the level left; summary of the method: as §1
[43] = system: SN12C; experiment: Growth inhibition of human SN12C cells assessed tumor cell growth at 10^-5 M; design: scale not given: the % may be the effect or the level left; summary of the method: as §1
[44] = system: PC-3; experiment: Growth inhibition of human PC3 cells assessed tumor cell growth at 10^-5 M; design: scale not given: the % may be the effect or the level left; summary of the method: as §1
[45] = system: DU-145; experiment: Growth inhibition of human DU145 cells assessed tumor cell growth at 10^-5 M; design: scale not given: the % may be the effect or the level left; summary of the method: as §1
[46] = Growth inhibition of human Hs 578T cells assessed tumor cell growth at 10^-5 M; design: scale not given: the % may be the effect or the level left; summary of the method: as §1
[47] = system: BT-549; experiment: Growth inhibition of human BT549 cells assessed tumor cell growth at 10^-5 M; design: scale not given: the % may be the effect or the level left; summary of the method: as §1
[48] = system: K562; experiment: Growth inhibition of human K562 cells
[49] = system: MOLT-4; experiment: Growth inhibition of human MOLT4 cells
[50] = Growth inhibition of human RPMI8266 cells
[51] = system: A549; experiment: Growth inhibition of human A549 cells
[52] = system: EKVX; experiment: Growth inhibition of human EKVX cells
[53] = system: NCI-H322M; experiment: Growth inhibition of human NCI-H322M cells
[54] = system: COLO 205; experiment: Growth inhibition of human COLO205 cells
[55] = read-out: LC50 (the source's name)

CC1=NN(c2cccc(Cl)c2)C(=O)/C1=C\c1c(O)ccc2ccccc12
GI50 [1]: > 100 µM | CC50 [1, 55]: > 100 µM | GI50 [2]: > 100 µM | CC50 [2, 55]: > 100 µM | GI50 [3]: 97.7 µM | CC50 [3, 55]: > 100 µM | GI50 [4]: 0.01 µM | CC50 [4, 55]: > 100 µM | GI50 [5]: > 100 µM | CC50 [5, 55]: > 100 µM | GI50 [6]: > 100 µM | CC50 [6, 55]: > 100 µM | GI50 [7]: > 100 µM | CC50 [7, 55]: > 100 µM | GI50 [8]: 21.8 µM | CC50 [8, 55]: > 100 µM | GI50 [9]: > 100 µM | CC50 [9, 55]: > 100 µM | GI50 [10]: > 100 µM | CC50 [10, 55]: > 100 µM | GI50 [11]: 58.8 µM | CC50 [11, 55]: > 100 µM | GI50 [12]: > 100 µM | CC50 [12, 55]: > 100 µM | GI50 [13]: > 100 µM | CC50 [13, 55]: > 100 µM | GI50 [14]: > 100 µM | CC50 [14, 55]: > 100 µM | GI50 [15]: 26.3 µM | CC50 [15, 55]: > 100 µM | GI50 [16]: 21.3 µM | CC50 [16, 55]: > 100 µM | GI50 [17]: > 100 µM | CC50 [17, 55]: > 100 µM | GI50 [18]: 16.9 µM | CC50 [18, 55]: > 100 µM | GI50 [19]: 34.6 µM | CC50 [19, 55]: > 100 µM | GI50 [20]: > 100 µM | CC50 [20, 55]: > 100 µM | GI50 [21]: > 100 µM | CC50 [21, 55]: > 100 µM | GI50 [22]: 36.3 µM | CC50 [22, 55]: > 100 µM | GI50 [23]: 27.5 µM | CC50 [23, 55]: > 100 µM | Activity [24]: -64.07% | Activity [25]: -2.07% | Activity [26]: -1.95% | Activity [27]: 84.08% | Activity [28]: 79.03% | Activity [29]: 8.69% | Activity [30]: 49.94% | Activity [31]: 30.97% | Activity [32]: 25.62% | Activity [33]: 72.26% | Activity [34]: 20.68% | Activity [35]: 38.07% | Activity [36]: 35.25% | Activity [37]: 79.99% | Activity [38]: 63.18% | Activity [39]: -66.84% | Activity [40]: 22.34% | Activity [41]: 75.31% | Activity [42]: -46.85% | Activity [43]: 23.59% | Activity [44]: 33.03% | Activity [45]: 35.43% | Activity [46]: 82.15% | Activity [47]: 90.21% | GI50 [48]: 44.6 µM | CC50 [48, 55]: > 100 µM | GI50 [49]: > 100 µM | LC50 [49]: > 100 µM | GI50 [50]: > 100 µM | CC50 [50, 55]: > 100 µM | GI50 [51]: > 100 µM | CC50 [51, 55]: > 100 µM | GI50 [52]: > 100 µM | CC50 [52, 55]: > 100 µM | GI50 [53]: > 100 µM | CC50 [53, 55]: > 100 µM | GI50 [54]: > 100 µM | LC50 [54]: > 100 µM
